SENP6 block = SENP6 protease inhibitors, primary screen, biochemical, luminescence, uHTS; Recombinant SENP6 catalytic domain, aminoluciferin luminescence; inhibition, % at 10 µM; 330,000 tested, 1.8% active;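 active means inhibition above about 50% at the single tested dose, limit read from the data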;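 further: plate controls were DMSO wells with enzyme for no effect and DMSO wells lacking enzyme for full effect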
SENP8 block-1 = human SENP8 protease inhibitors, primary screen, biochemical, fluorescence, Nedd8 protein substrate, uHTS. recombinant SENP8. inhibition, % at 20 µM. 360,000 tested, 0.64% active. AID 602440, 2012; in the data active means inhibition mostly above about 40%, no sharp cut-off; inactive means mostly below about 27%
Target sequence (Q96LD8 whole entry, looked up): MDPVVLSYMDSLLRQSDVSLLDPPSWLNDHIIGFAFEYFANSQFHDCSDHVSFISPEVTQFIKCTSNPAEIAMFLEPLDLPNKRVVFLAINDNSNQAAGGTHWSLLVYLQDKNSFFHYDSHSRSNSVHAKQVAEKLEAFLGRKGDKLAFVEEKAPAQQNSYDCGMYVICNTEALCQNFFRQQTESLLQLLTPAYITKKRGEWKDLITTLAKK
SENP1 FRET inh = human SENP1 catalytic domain inhibitors, primary screen, biochemical, FRET, uHTS; Sentrin-specific protease 1 (Homo sapiens), Q9P0U3; recombinant SENP1 catalytic domain, CyPet-SUMO1-YPet FRET cleavage; inhibition, % at 10 µM; 360,000 tested, 0.21% active; AID 624204, 2012;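 active means inhibition at least 30% at 10 µM, raw YFP signal under a set limit, fluorescence ratio 0.5 to 1.5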;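 further: 0% = enzyme with DMSO and 100% = no enzyme wells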
Target sequence (Q9P0U3 419-644 limits assumed): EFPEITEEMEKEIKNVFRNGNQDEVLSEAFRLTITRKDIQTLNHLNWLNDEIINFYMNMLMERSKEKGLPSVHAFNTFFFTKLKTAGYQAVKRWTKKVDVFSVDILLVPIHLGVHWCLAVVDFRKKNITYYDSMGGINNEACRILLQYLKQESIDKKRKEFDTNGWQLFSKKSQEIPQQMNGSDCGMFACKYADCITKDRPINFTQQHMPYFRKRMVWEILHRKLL
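Assay system: hSENP1 catalytic domain, recombinant. Amount: SENP1 enzyme, 20 pM final. Schedule: 50 min reaction, RT, dark. Technique: FRET, CFP and YFP emission. Control set: no-enzyme wells low, DMSO-plus-enzyme wells high control.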
SENP8 block-2 = SENP8 protease inhibitors, primary screen, biochemical, luminescence | purified SENP8, Z-RLRGG-aminoluciferin cleavage | inhibition, % at 10 µM | 330,000 tested, 1.2% active; in the data active means inhibition above about 50%
SENP7 inh = SENP7 protease inhibitors, primary screen, biochemical, luminescence, uHTS; Sentrin-specific protease 7 (Homo sapiens), Q9BQF6; recombinant SENP7, Z-RLRGG-aminoluciferin luminescence, 40 min; inhibition, % at 5 µM; 330,000 tested, 1.5% active;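 active means inhibition above about 50% at the single test dose, limit read from the data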;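 further: plate controls were DMSO with enzyme for no effect and no enzyme buffer wells for full effect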
SENP8 confirm = SENP8 protease inhibitors, retest, confirmation, biochemical, luminescence, single concentration; inhibition, % at 12.5 µM; Recombinant SENP8, Z-RLRGG-aminoluciferin luminescence, 60 min; shares compounds with SENP7 inh; 6,200 tested, 40% active;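 active means mean inhibition across replicates above about 50%, limit read from the data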
SENP6 conf = SENP6 protease inhibitors, confirmation, biochemical, luminescence, single concentration; shares compounds with SENP7 inh; recombinant SENP6, Z-RLRGG-aminoluciferin luminescence; inhibition, % at 12.5 µM; 6,200 tested, 58% active
SENP7 confirm = SENP7 protease inhibitors, retest, confirmation, biochemical, luminescence, single concentration. shares compounds with SENP7 inh. recombinant SENP7, Z-RLRGG-aminoluciferin luminescence, 40 min. inhibition, % at 12.5 µM. 6,200 tested, 69% active
Casp3 select = caspase-3 protease inhibitors, confirmation, selectivity assay for SENP inhibitor project, biochemical, single concentration; purified caspase-3, Z-DEVD-aminoluciferin luminescence, 60 min; AID 488918, 2010; inhibition, % at 12.5 µM; 6,200 tested, 60% active; shares compounds with SENP7 inh;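 active means mean inhibition above about 50%, limit read from the data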;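 further: plate controls were enzyme with DMSO for no effect and wells without caspase-3 for full effect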
Target sequence (P42574 28-227 limits assumed): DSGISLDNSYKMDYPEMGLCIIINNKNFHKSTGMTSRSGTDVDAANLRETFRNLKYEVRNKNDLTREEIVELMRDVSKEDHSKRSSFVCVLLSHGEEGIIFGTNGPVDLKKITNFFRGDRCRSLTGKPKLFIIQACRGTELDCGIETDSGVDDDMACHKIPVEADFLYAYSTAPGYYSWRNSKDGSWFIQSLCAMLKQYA
Luc interf = counter-screen for SENP inhibitors: luminescence interference. shares compounds with SENP7 inh. Pre-incubated SENP8/Z-RLRGG-aminoluciferin, luciferase luminescence interference. inhibition, % at 12.5 µM. 6,200 tested, 39% active. AID 488919;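 active means mean inhibition above about 50% when retested at one dose, limit read from the data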;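 further: plate controls were DMSO wells with completed reaction for no effect and substrate without enzyme for full effect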
Active calls of the source: *; i = inactive; . = no result given. A selection: hits, their analogues and other compounds. The true share with any hit is near 2.5%.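 How the source made its calls, unless noted: active means mean inhibition above about 50% in the one-dose retest (limit read from the data); inactive means the rest.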

SMILES	SENP6 block	SENP8 block-1	SENP1 FRET inh	SENP8 block-2	SENP7 inh	SENP8 confirm	SENP6 conf	SENP7 confirm	Casp3 select	Luc interf
CC1=NN(c2nc3ccccc3[nH]2)C(=O)/C1=C/N(C)C	88.2*	14.9	0.8	92.3*	95.9*	87.7*	84.1*	98.5*	96.8*	91.3*
CCc1ccc(-c2cc(C)no2)cc1S(=O)(=O)NCCc1ccc(OC)c(OC)c1	27.6	8.1	0.4	6.0	6.7	.	.	.	.	.
Oc1cc(Br)ccc1C=Nc1ccc(N2CCCCC2)cc1	11.2	22.5	62.6	35.5	52.8*	15.4	26.4	2.1	48.1	-0.1
NC(=O)c1ccsc1NC(=O)c1ccc2c(c1)CCCC2	95.8*	-177.5	-11.5	96.0*	99.1*	97.3*	97.3*	101.4*	95.5*	67.3*
O=C(O)CCC(=O)Nc1ccc2c(c1)Cc1cc(NC(=O)CCC(=O)O)ccc1-2	-8.3	4.1	3.4	-0.9	-1.4	.	.	.	.	.
COc1ccc(NC(=S)Nc2cccc([N+](=O)[O-])c2)cc1	-2.2	5.3	2.2	-0.7	-2.9	.	.	.	.	.
CCCN(C(=O)C1=COCCO1)c1c(N)n(Cc2ccccc2)c(=O)[nH]c1=O	-11.1	-7.2	-0.5	-2.6	7.8	.	.	.	.	.
NC(=O)C1CCN(C(=O)C2CC(=O)N(c3ccc(F)cc3)C2)CC1 (stereo not drawn)	0.6	11.9	-0.6	-0.3	0.4	.	.	.	.	.
Cc1cccc(NC(=O)c2ccc3c(c2)OCCO3)c1	86.4*	8.7	1.8	84.8*	92.1*	7.2	92.6*	101.0*	93.8*	90.1*
c1ccc(-c2nnc3oc(-c4cccs4)nn23)cc1	.	3.0	-0.2	.	.	.	.	.	.	.
O=C(N/N=C\c1ccc([N+](=O)[O-])s1)c1cncc(Br)c1	69.7*	36.9	-2.4	8.8	15.0	-0.5	18.7	-7.0	3.7	3.5
CCOc1ccc(OCC(=O)Nc2nccs2)cc1	97.1*	18.0	-1.5	94.9*	98.0*	96.8*	96.8*	101.9*	98.1*	87.7*
CCC(C)c1ccc(NC(=O)c2cccs2)cc1 (stereo not drawn)	90.1*	12.9	3.9	86.5*	84.4*	92.4*	92.6*	99.1*	76.1*	82.2*
COc1ccc(NC(=O)C2(C)CCCN(C(C)C)C2)cc1OC (stereo not drawn)	.	6.9	-0.6	.	.	.	.	.	.	.
Cc1[nH]n(-c2ccc([N+](=O)[O-])cc2)c(=O)c1C=NCCN1CCN(C(=O)c2ccccc2)CC1	88.4*	28.3	5.7	69.7*	89.9*	27.1	44.2	31.4	67.1*	59.3*
O=C(COC(=O)c1cc(S(=O)(=O)N2CCOCC2)ccc1F)Nc1ccccc1C(F)(F)F	.	2.1	0.7	.	.	.	.	.	.	.
Nc1ccc2nc(-c3ccc(Cl)cc3)[nH]c2c1	75.3*	-432.6	-100.3	65.9*	62.7*	79.8*	81.0*	54.3*	45.1	81.0*
COc1ccc(CN(C(C)=O)c2ccccc2C(=O)O)cc1	-18.0	8.0	3.1	-0.7	0.3	.	.	.	.	.
COc1cccc(N=Nc2ccc3ccccc3c2O)c1	88.7*	12.4	8.2	95.7*	99.7*	7.6	30.9	19.7	92.2*	0.1
O=C(CNc1cccc2ccccc12)N/N=C/c1ccc[nH]1	6.9	-359.1	-0.2	5.7	-2.0	.	.	.	.	.
Cc1ccc(C(=O)N=c2sccn2C)cc1C	81.6*	-194.9	1.6	67.3*	83.0*	70.2*	69.8*	93.6*	86.5*	80.8*
Nc1c(C(=O)NCC2CCCO2)c2nc3ccccc3nc2n1/N=C/c1ccncc1 (stereo not drawn)	.	-99.4	-39.5	.	.	.	.	.	.	.
COc1ccc(C(=O)Nc2sc3c(c2C#N)CCN(C(C)=O)C3)cc1	78.9*	-362.2	-27.7	4.3	6.2	-21.2	-15.7	-5.0	-7.1	-4.0
CC1=NN(C(N)=S)C(=O)C1N=Nc1ccc(Cl)cc1 (stereo not drawn)	88.5*	32.9	3.4	86.4*	76.7*	-1.2	72.2*	35.1	29.8	14.4
CN(C)S(=O)(=O)c1ccc2nc(NC(=O)c3cccs3)sc2c1	72.8*	-236.8	3.2	39.8	55.3*	77.4*	74.3*	89.6*	72.2*	75.9*
SMILES	SENP6 block	SENP8 block-1	SENP1 FRET inh	SENP8 block-2	SENP7 inh	SENP8 confirm	SENP6 conf	SENP7 confirm	Casp3 select	Luc interf
CSCc1ccc(C(=O)NC2CC(C)(C)Cc3c2cnn3-c2ccc(F)cc2)o1 (stereo not drawn)	-10.4	1.4	5.1	0.3	-0.8	.	.	.	.	.
Cc1ccsc1/C=C1\Oc2cc(OCC(=O)c3ccccc3)ccc2C1=O	60.0*	-185.6	-49.8	41.1	49.3	-24.0	-24.2	-7.1	25.5	-4.5
Cn1c(=O)c2c(SCc3ccccn3)nc(C3CC3)nc2n(C)c1=O	-12.5	4.4	3.2	12.9	9.1	.	.	.	.	.
CC1=NN(C(=O)c2ccncc2)C(=O)C1N=Nc1ccc2ccccc2c1 (stereo not drawn)	.	34.2	16.2	.	.	.	.	.	.	.
CN1/C(=C\C(=O)c2cccnc2)Sc2ccccc21	13.5	-238.6	-120.0	0.8	8.2	.	.	.	.	.
Cc1nc2sc(-c3ccccc3)cc2c(=O)n1/N=C/N(C)C	-20.9	-234.8	-0.3	6.5	7.2	.	.	.	.	.
NC(=O)C1CCCN(C(=O)c2ccc3c(c2)NC(=O)CS3)C1 (stereo not drawn)	-3.0	1.5	2.6	-2.4	-0.7	.	.	.	.	.
CC1CCCN(C(=O)c2ccc(NC(=O)CC3SC(N4CCCC4)=NC3=O)cc2)C1 (stereo not drawn)	-2.5	-7.8	2.6	-0.9	6.5	.	.	.	.	.
N#CC1C(=O)NC(=O)C(C#N)C12CCCC2 (stereo not drawn)	.	3.1	-0.6	.	.	.	.	.	.	.
COc1ccc(-n2nc3ccc(N)cc3n2)cc1Cl	85.7*	-307.2	-25.1	88.1*	58.5*	39.7	80.9*	95.0*	56.6*	46.0
O=C(Nc1nccs1)c1sc2cc(Cl)ccc2c1Cl	-5.9	-41.6	0.2	-19.6	15.8	.	.	.	.	.
Cc1cc(C)n2c(NC3CCCC3)c(-c3cc4ccccc4o3)nc2n1	.	-295.6	-19.7	.	.	.	.	.	.	.
